The nature of assay [1]: HUVEC growth inhibition – cell-based, human, primary screen (AID 575;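 active = viability at or below 30% in both replicate assays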;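 also: 100% = median of untreated cell wells with 0.1% DMSO on each plate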). Particulars: HUVEC proliferation, CellTiter-Glo luminescence, 72 h; at 10 µM; stronger effect = lower value. Summed up: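 Timing: 72 h treatment at 37 °C; material: HUVEC primary cells; technique: CellTiter-Glo luminescence measuring cellular ATP; controls: vehicle and MePR control wells; measure: percent of median DMSO-control luminescence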

Assay [2] can be described thus: H69AR cell proliferation blockers – human, duplicate replicates, primary screen (AID 580;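 active = viability at or under a set limit in both replicates, limit being median viability minus 3 SD, cut at about 48% in these data, passing the limit was not always enough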;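 also: 100% = mean luminescence of untreated wells and 0% = no signal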). Particulars: H69AR lung tumor cells viability, ATP luminescence, 72 h; at 10 µM; stronger effect = lower value.
Assay [3] is described as follows: MRP1 drug-resistance reversers in H69AR cells – cell-based, doxorubicin co-treatment, pilot screen (AID 601;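 active = viability loss from added drug above about 55%, and viability with drug at most 40%, in both replicates, limit read from the data, passing the limit was not always enough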). Particulars: CellTiter-Glo, 72 h, at 10 µM; for differential viability (reversal): stronger effect = higher value.
A short description of assay [4]: yeast transport mutant growth inhibition pilot in 384-well plates, post-Golgi transport modulator project (AID 636). Particulars: absorbance 615 nm, about 18 h, stronger effect = higher value.
A short description of assay [5]: growth suppression of yeast trafficking mutant, preliminary HTS, modulators of trafficking downstream of Golgi apparatus project, 1536-format plate, OD 615 nm (AID 637; in the data active = inhibition above about 30%). The following applies: yeast transport mutant growth, absorbance 615 nm, 18 h; stronger effect = higher value.
Setting [6] is: H69AR cells + 2 uM doxorubicin, measured here: viability with 2 uM doxorubicin, stronger effect = lower value.
Setting [7] is: H69AR cells, compound alone cytotoxicity.

Calls of active or inactive are those of the source. Rule as the data show it, unless noted: active = inhibition above about 31%; inactive = the rest.

With `CN1CCN(C(=O)CN(Cc2ccc(Cl)cc2)S(C)(=O)=O)CC1`, the viability in assay [1] was 93.3% (inactive); in assay [2], 94.5% (inactive); in assay [3] (setting [6]) it was 95.8%; in assay [3] (setting [7]), 94.5%. Also, the differential viability (reversal) in assay [3] (H69AR cells + 2 uM doxorubicin) is -1.31% (inactive). Moreover, the inhibition in assay [4] was -1.45% (inactive); in assay [5] it was 4.44% (inactive).

Consider `Cc1cnn(C(=S)NCc2ccco2)c1`, for which the viability was 70.2% (inactive) in assay [1], 84.5% (inactive) in assay [2], 90.1% in assay [3] (setting [6]) and 84.5% in assay [3] (setting [7]). For the same compound, the differential viability (reversal) in assay [3] (H69AR cells + 2 uM doxorubicin) is -5.57% (inactive). For the same compound, the figures for the inhibition in assay [4] and in assay [5] were 2.24% (inactive) and -4.92% (inactive), respectively.

Regarding `CS(=O)(=O)N1CCN(C(=O)c2ccc(-c3ccccc3)cc2)CC1`, the viability in assay [1] is 96.7% (inactive); in assay [2], 96.1% (inactive); in assay [3] (setting [6]), 85.9%; in assay [3] (setting [7]) it was 96.1%. In assay [3] (H69AR cells + 2 uM doxorubicin), the differential viability (reversal) was 10.2% (inactive). Moreover, the inhibition in assay [4] was -2.99% (inactive); in assay [5] it was 8.25% (inactive).

On to `CN(CC(=O)N1CCN(c2ccccn2)CC1)S(=O)(=O)c1ccc2ccccc2c1`, for which the viability in assay [1] is 81.5% (inactive); in assay [2] it was 89% (inactive); in assay [3] (setting [6]) it was 79.8%; in assay [3] (setting [7]), 89%. The differential viability (reversal) in assay [3] (H69AR cells + 2 uM doxorubicin) is 9.23% (inactive). Moreover, the inhibition in assay [4] was -2.63% (inactive); in assay [5] it was -3.33% (inactive).

In the case of `COc1ccc(Br)cc1S(=O)(=O)N1CCOCC1`, the viability in assay [1] is 99.7% (inactive); in assay [2] it was 87.2% (inactive); in assay [3] (setting [6]), 83.5%; in assay [3] (setting [7]), 87.2%. Also, the differential viability (reversal) in assay [3] (H69AR cells + 2 uM doxorubicin) is 3.77% (inactive). For the same compound, the inhibition in assay [4] was -2.76% (inactive); in assay [5] it was 1.75% (inactive).

`CCOC(=O)C1CCCN(c2nc3ccccc3nc2C(C#N)C(=O)NCc2ccccc2)C1` (stereo not given): the viability in assay [1] is 80.6% (inactive); in assay [2], 86.2% (inactive); in assay [3] (setting [6]), 85.8%; in assay [3] (setting [7]) it was 86.2%. Moreover, in assay [3] (H69AR cells + 2 uM doxorubicin), the differential viability (reversal) is 0.385% (inactive). Besides, the inhibition was -3.95% (inactive) in assay [4] and -1.27% (inactive) in assay [5].

As to `CCOc1ccccc1N1CCN(S(=O)(=O)c2cccc3nsnc23)CC1`, the viability in assay [1] was 84.1% (inactive); in assay [2], 86.1% (inactive); in assay [3] (setting [6]), 81.4%; in assay [3] (setting [7]) it was 86.1%. For the same compound, the differential viability (reversal) in assay [3] (H69AR cells + 2 uM doxorubicin) was 4.72% (inactive). In addition, the inhibition in assay [4] is 0.26% (inactive); in assay [5] it was 10.9% (inactive).

For the compound `CSC1=C(C#N)C(c2ccc(C)cc2)C2=C(CCCC2=O)N1` (stereo not given), the viability in assay [1] was 91.3% (inactive); in assay [2], 77.6% (inactive); in assay [3] (setting [6]) it was 67.5%; in assay [3] (setting [7]), 77.6%. The differential viability (reversal) in assay [3] (H69AR cells + 2 uM doxorubicin) is 10.1% (inactive). Besides, the inhibition in assay [4] is -2.99% (inactive); in assay [5], -0.95% (inactive).

As for `Nc1nnc(SCC(=O)N2CCN(c3ccccc3)CC2)n1-c1ccccc1`, the viability is 80.6% (inactive) in assay [1], 90% (inactive) in assay [2], 82.1% in assay [3] (setting [6]) and 90% in assay [3] (setting [7]). Besides, the differential viability (reversal) in assay [3] (H69AR cells + 2 uM doxorubicin) was 7.97% (inactive). Besides, the inhibition was -0.78% (inactive) in assay [4] and 2.06% (inactive) in assay [5].

For `COC(=O)Cc1[nH]nc2c1C(C1C=CCCC1)C(C#N)=C(N)O2` (stereo not given), the viability in assay [1] was 49.3% (inactive); in assay [2], 95.8% (inactive); in assay [3] (setting [6]) it was 88.2%; in assay [3] (setting [7]) it was 95.8%. Besides, the differential viability (reversal) in assay [3] (H69AR cells + 2 uM doxorubicin) was 7.65% (inactive). Further, the inhibition in assay [4] is -4.21% (inactive); in assay [5], 3.33% (inactive).

As for `CCCC(C)C1C(C#N)=C(N)Oc2cc(C)oc(=O)c21` (stereo not given), the viability in assay [1] is 98.4% (inactive); in assay [2] it was 85.7% (inactive); in assay [3] (setting [6]), 92.6%; in assay [3] (setting [7]) it was 85.7%. In addition, in assay [3] (H69AR cells + 2 uM doxorubicin), the differential viability (reversal) is -6.91% (inactive). The inhibition in assay [4] was -2.5% (inactive); in assay [5] it was 4.76% (inactive).

Consider `Cn1cccc1C(=O)NC(=O)CSc1nnc(C2CC2)n1-c1ccccc1`, for which the viability was 102% (inactive) in assay [1], 85.7% (inactive) in assay [2], 93% in assay [3] (setting [6]) and 85.7% in assay [3] (setting [7]). Further, in assay [3] (H69AR cells + 2 uM doxorubicin), the differential viability (reversal) is -7.28% (inactive). Further, the inhibition was -1.17% (inactive) in assay [4] and -0.63% (inactive) in assay [5].

Regarding `Cc1c(NC(=O)C2CCCNC2=O)c(=O)n(-c2ccccc2)n1C` (stereo not given), the viability in assay [1] was 107% (inactive); in assay [2], 107% (inactive); in assay [3] (setting [6]), 107%; in assay [3] (setting [7]) it was 107%. For the same compound, the differential viability (reversal) in assay [3] (H69AR cells + 2 uM doxorubicin) is -0.405% (inactive). The inhibition in assay [4] is -2.24% (inactive); in assay [5], 3.33% (inactive).

With `COCC(=O)NC(c1ccccc1)c1ccccc1`, the viability in assay [1] was 86.1% (inactive); in assay [2], 89.5% (inactive); in assay [3] (setting [6]), 77.3%; in assay [3] (setting [7]), 89.5%. Besides, in assay [3] (H69AR cells + 2 uM doxorubicin), the differential viability (reversal) is 12.2% (inactive). The inhibition in assay [4] was -5.84% (inactive); in assay [5] it was 3.81% (inactive).

`CCn1c(CSc2nc(C)cc(C)n2)nnc1SCC(=O)Nc1ccccc1`: the viability was 104% (inactive) in assay [1], 89.5% (inactive) in assay [2], 85.4% in assay [3] (setting [6]) and 89.5% in assay [3] (setting [7]). For the same compound, in assay [3] (H69AR cells + 2 uM doxorubicin), the differential viability (reversal) was 4.12% (inactive). Besides, the inhibition in assay [4] is -4.27% (inactive); in assay [5] it was -3.02% (inactive).

On to `Cc1[nH]nc2c1C1(CCN(C(=O)c3ccccc3)CC1)C(C#N)=C(N)O2`, for which the viability in assay [1] is 104% (inactive); in assay [2], 98.7% (inactive); in assay [3] (setting [6]), 95.7%; in assay [3] (setting [7]) it was 98.7%. For the same compound, the differential viability (reversal) in assay [3] (H69AR cells + 2 uM doxorubicin) is 3.04% (inactive). Besides, the inhibition in assay [4] is 0.52% (inactive); in assay [5], 6.83% (inactive).

With `Cc1cc(=O)[nH]c2c1cnn2Cc1ccccc1`, the viability in assay [1] was 116% (inactive); in assay [2], 98.9% (inactive); in assay [3] (setting [6]) it was 93.9%; in assay [3] (setting [7]), 98.9%. In addition, the differential viability (reversal) in assay [3] (H69AR cells + 2 uM doxorubicin) was 5.01% (inactive). In addition, the inhibition was -1.97% (inactive) in assay [4] and -3.33% (inactive) in assay [5].

For `COc1cccc(N2CCN(c3ncnc4c3[nH]c3ccc(F)cc34)CC2C)c1` (stereo not given), the viability in assay [1] was 2.17% (active); in assay [2], 3.55% (active); in assay [3] (setting [6]) it was 4.56%; in assay [3] (setting [7]), 3.55%. Moreover, the differential viability (reversal) in assay [3] (H69AR cells + 2 uM doxorubicin) is -1.01% (inactive). The values for the inhibition in assay [4] and in assay [5] were 71% (active) and 29.6% (inactive), respectively.

Consider `COc1ccc(OC)c(Nc2ncnc3c2cnn3-c2ccccc2)c1`, for which the viability is 99.3% (inactive) in assay [1], 90.5% (inactive) in assay [2], 88.5% in assay [3] (setting [6]) and 90.5% in assay [3] (setting [7]). The differential viability (reversal) in assay [3] (H69AR cells + 2 uM doxorubicin) is 1.97% (inactive). Besides, the figures for the inhibition in assay [4] and in assay [5] were -4.67% (inactive) and -5.87% (inactive), respectively.

`COc1ccc(NC(=O)CSc2nnc(-c3ccncc3)n2CC2CCCO2)c(OC)c1` (stereo not given): the viability in assay [1] was 89.2% (inactive); in assay [2] it was 104% (inactive); in assay [3] (setting [6]) it was 97.7%; in assay [3] (setting [7]), 104%. The differential viability (reversal) in assay [3] (H69AR cells + 2 uM doxorubicin) was 5.88% (inactive). In addition, the inhibition in assay [4] is -6.36% (inactive); in assay [5], 4.13% (inactive).

Values taken from PubChem BioAssay.
